Data from ChEMBL document CHEMBL1255449, “Antiviral properties, metabolism, and pharmacokinetics of a novel azolo-1,2,4-triazine-derived inhibitor of influenza A and B virus replication” (Antimicrob Agents Chemother, 2010).
Activity calls are given as the source filed them. The rule behind the calls is not given here.

How the values were obtained:
Influenza A virus [1] = test: Antiviral activity against Influenza A virus (A/duck/Potsdam/1402-6/1986 (H5N2)) infected in MDCK cells assessed as log reduction in viral titer at 960 uM after 48 hrs by MTT assay; type: functional
[2] = Cmax in rabbit at 105 mg/kg, ig up to 24 hrs by HPLC analysis; type: ADME, organism-based, Oryctolagus cuniculus; set-up: dose 105 mg/kg, route intragastric; conditions: in vivo, po
Outline: (§1)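 Rabbits (n = 4), anesthetised with ether-Fluorothane 10:1, given a single 105 mg/kg dose in water (12 ml) by gastric tube. Ear-vein blood was heparinised at set times up to 24 h, mixed with methanol, centrifuged, dried, redissolved in water and assayed by C18 HPLC. Parameters came from an extravascular noncompartmental model. F = (AUCi.g./dose)/(AUCi.v./dose); CL = dose/AUC; Vss = CL × MRT.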

[3] = Total clearance in rabbit at 105 mg/kg, ig up to 24 hrs by HPLC analysis; type: ADME, organism-based, Oryctolagus cuniculus; set-up: dose 105 mg/kg, route intragastric; conditions: in vivo, po; outline: as §1
Oryctolagus cuniculus [4] = test: Volume of distribution at steady state in rabbit at 105 mg/kg, ig up to 24 hrs by HPLC analysis; type: ADME, organism-based; set-up: dose 105 mg/kg, route intragastric; conditions: in vivo, po; outline: as §1
[5] = Toxicity against ip dosed rabbit; type: organism-based, Oryctolagus cuniculus; conditions: in vivo
H3N2 subtype [6] = test: Antiviral activity against Influenza A virus (A/Aichi/2/1968(H3N2)) infected in […] at 100 to 150 mg/kg, ig administered 1 hr before infection; type: functional, organism-based
Influenza B virus [7] = test: Antiviral activity against Influenza B virus (B/Lee/1940) infected in rabbit at 100 to 150 mg/kg, ig administered after 48 hrs post infection; type: functional, organism-based
[8] = Apparent elimination half life in rabbit at 105 mg/kg, ig by HPLC analysis; type: ADME, organism-based, Oryctolagus cuniculus; set-up: dose 105 mg/kg, route intragastric; conditions: in vivo, po, read-out: beta t1/2 (converted); outline: as §1
Influenza A virus [9] = test: Antiviral activity against Influenza A virus H3N2 (A/Victoria/35/72) infected in human HuH7 cells assessed as log reduction in viral titer at 1000 ug/ml; type: functional, Huh-7
Influenza A virus [10] = test: Antiviral activity against Influenza A virus/H7N3 (A/Mallard/NT/12/02) infected in MDCK cells assessed as log reduction in viral titer at 960 uM after 48 hrs by MTT assay; type: functional
Influenza A virus [11] = test: Antiviral activity against Influenza A virus (A/Vietnam/1194/2004 (H5N1)) infected in MDCK cells assessed as log reduction in viral titer at 385 uM after 48 hrs […]; type: functional
Influenza B virus [12] = test: Antiviral activity against Influenza B virus (B/Lee/1940) infected in […] at 100 to 150 mg/kg, ig administered after 24 hrs post infection; type: functional, organism-based
[13] = Total AUC in rabbit at 105 mg/kg, ig up to 24 hrs by HPLC analysis; type: ADME, organism-based, Oryctolagus cuniculus; set-up: time AUCmax, dose 105 mg/kg, route intragastric; conditions: in vivo, po; outline: as §1
Influenza B virus [14] = test: Antiviral activity against Influenza B virus (B/Lee/1940) infected in […] at 100 to 150 mg/kg, ig administered 1 hr before infection; type: functional, organism-based
H3N2 subtype [15] = test: Antiviral activity against Influenza A virus (A/Aichi/2/1968(H3N2)) infected in […] assessed as survival rate at 100 mg/kg, ig administered 1 and 24 hrs before infection and 24 to 72 hrs post infection; type: functional; conditions: route intragastric
Influenza A virus [16] = test: Antiviral activity against Influenza A virus H3N2 (A/Victoria/35/72) infected in MDCK cells assessed as log reduction in viral titer at 960 uM after 48 hrs […]; type: functional
Outline: (§2)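 MDCK monolayers in MEM with 10% FBS at 37°C under 5% CO2 were infected with allantoic-fluid virus diluted 10−1 to 10−7. Aqueous test compound was added after 1 h adsorption. Virus yield was read at 48 h by haemagglutination with 0.5% chicken erythrocytes, and titres also by plaque assay. Each concentration was run in duplicate.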

[17] = Bioavailability in rabbit at 105 mg/kg, ig up to 24 hrs by HPLC analysis; type: ADME, organism-based, Oryctolagus cuniculus; conditions: in vivo, po; outline: as §1
[18] = Mean residence time in rabbit at 105 mg/kg, ig by HPLC analysis; type: ADME, organism-based, Oryctolagus cuniculus; set-up: dose 105 mg/kg, route intragastric; conditions: in vivo, po; outline: as §1
Influenza B virus [19] = test: Antiviral activity against Influenza B virus (B/Lee/1940) infected in […] assessed as survival rate at 150 mg/kg, ig administered 1 and 24 hrs before infection and 24 to 72 hrs post infection; type: functional; conditions: route intragastric
H3N2 subtype [20] = test: Antiviral activity against Influenza A virus (A/Aichi/2/1968(H3N2)) infected in […] at 100 to 150 mg/kg, ig administered after 24 hrs post infection; type: functional, organism-based
Influenza A virus [21] = test: Antiviral activity against Influenza A virus H3N2 (A/Victoria/35/72) infected in HEK293T cells assessed as log reduction in viral titer at 1000 ug/ml; type: functional, HEK-293T
Influenza A virus [22] = test: Antiviral activity against Influenza A virus (A/Hong Kong/1073/99(H9N2)) infected in MDCK cells assessed as log reduction in viral titer at 960 uM after 48 hrs […]; type: functional
[23] = Cytotoxicity against MDCK cells after 48 hrs by MTT assay; type: cell-based, Canis lupus familiaris; conditions: dog
Outline: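 Cytotoxicity was measured on uninfected MDCK monolayers grown in MEM with 10% FBS and penicillin/streptomycin at 37°C under 5% CO2. Viability was read by MTT and expressed as CC50.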

H3N2 subtype [24] = test: Antiviral activity against Influenza A virus (A/Aichi/2/1968(H3N2)) infected in […] at 100 to 150 mg/kg, ig administered after 48 hrs post infection; type: functional, organism-based
Influenza A virus [25] = test: Antiviral activity against Influenza A virus (A/duck/Potsdam/1402-6/1986 (H5N2)) infected in MDCK cells assessed as log reduction in viral titer at 385 uM after 48 hrs […]; type: functional
[26] = Toxicity against ig dosed rabbit; type: organism-based, Oryctolagus cuniculus; conditions: in vivo, po
Influenza A virus [27] = test: Antiviral activity against Influenza A virus H3N2 (A/Victoria/35/72) infected in MDCK cells assessed as log reduction in viral titer at 385 uM after 48 hrs […]; type: functional; outline: as §2
H3N2 subtype [28] = test: Antiviral activity against Influenza A virus (A/Aichi/2/1968(H3N2)) infected in […] at 100 to 150 mg/kg, ig administered 24 hrs before infection; type: functional, organism-based
Influenza A virus [29] = test: Antiviral activity against Influenza A virus (A/Vietnam/1194/2004 (H5N1)) infected in MDCK cells assessed as log reduction in viral titer at 960 uM after 48 hrs […]; type: functional
Influenza B virus [30] = test: Antiviral activity against Influenza B virus (B/Lee/1940) infected in […] at 100 to 150 mg/kg, ig administered 24 hrs before infection; type: functional, organism-based
Influenza A virus [31] = test: Antiviral activity against Influenza A virus (A/Hong Kong/1073/99(H9N2)) infected in MDCK cells assessed as log reduction in viral titer at 385 uM after 48 hrs […]; type: functional
[32] = Tmax in rabbit at 105 mg/kg, ig by HPLC analysis; type: ADME, organism-based, Oryctolagus cuniculus; set-up: dose 105 mg/kg, route intragastric; conditions: in vivo, po; outline: as §1
Influenza A virus [33] = test: Antiviral activity against Influenza A virus H7N3 (A/Mallard/NT/12/02) infected in MDCK cells assessed as log reduction in viral titer at 385 uM after 48 hrs […]; type: functional
Influenza B virus [34] = test: Antiviral activity against Influenza B virus (B/Lee/1940) infected in […] assessed as survival rate at 100 mg/kg, ig administered 1 and 24 hrs before infection and 24 to 72 hrs post infection; type: functional; conditions: route intragastric
Oryctolagus cuniculus [35] = test: Total AUC in rabbit at 4.3 mg/kg, iv up to 24 hrs by HPLC analysis; type: ADME, organism-based; set-up: time AUCmax, dose 4.3 mg/kg, route intravenous; conditions: in vivo
Outline: (§3)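 Rabbits (n = 4) received 4.3 mg/kg in physiological solution into the marginal ear vein over 1 min. Ear-vein blood was heparinised at set times up to 24 h, methanol-extracted and assayed by C18 HPLC with a heptafluorobutyric acid/ethanol gradient. A noncompartmental i.v. infusion model gave AUCtot, T1/2 and MRT; Vss = CL × MRT.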

Influenza A virus [36] = test: Antiviral activity against Influenza A virus (A/duck/Potsdam/1402-6/1986 (H5N2)) infected in MDCK cells assessed as log reduction in viral titer at 502 uM after 48 hrs […]; type: functional
Influenza A virus [37] = test: Antiviral activity against Influenza A virus (A/Hong Kong/1073/99(H9N2)) infected in MDCK cells assessed as log reduction in viral titer at 502 uM after 48 hrs […]; type: functional
Influenza A virus [38] = test: Antiviral activity against Influenza A virus (A/Vietnam/1194/2004 (H5N1)) infected in MDCK cells assessed as log reduction in viral titer at 502 uM after 48 hrs […]; type: functional
Influenza A virus [39] = test: Antiviral activity against Influenza A virus H3N2 (A/Victoria/35/72) infected in MDCK cells assessed as log reduction in viral titer at 502 uM after 48 hrs […]; type: functional; outline: as §2
H3N2 subtype [40] = test: Antiviral activity against Influenza A virus (A/Aichi/2/1968(H3N2)) infected in […] assessed as survival rate at 50 mg/kg, ig administered 1 and 24 hrs before infection and 24 to 72 hrs post infection; type: functional; conditions: route intragastric
Influenza A virus [41] = test: Antiviral activity against Influenza A virus/H7N3 (A/Mallard/NT/12/02) infected in MDCK cells assessed as log reduction in viral titer at 502 uM after 48 hrs by MTT assay; type: functional
Influenza B virus [42] = test: Antiviral activity against Influenza B virus (B/Lee/1940) infected in […] assessed as survival rate at 50 mg/kg, ig administered 1 and 24 hrs before infection and 24 to 72 hrs post infection; type: functional; conditions: route intragastric
Oryctolagus cuniculus [43] = test: Volume of distribution at steady state in rabbit at 4.3 mg/kg, iv up to 24 hrs by HPLC analysis; type: ADME, organism-based; set-up: dose 4.3 mg/kg, route intravenous; conditions: in vivo; outline: as §3

Question: What does the source list for `CSc1nc2[n-]nc([N+](=O)[O-])c(=O)n2n1.O.O.[Na+]` [TRIAZAVIRINE]?
Answer: FC (Influenza A virus [1]): 1.6; Cmax [2]: 1100 ng/mL; CL/F [3]: 617 mL/min/kg; Vdss (Oryctolagus cuniculus [4]): 83.5 L/kg; LD50 [5]: 1400 mg/kg; Activity (H3N2 subtype [6]): Active; Activity (Influenza B virus [7]): Active; half-life [8]: 1.1 h; FC (Influenza A virus [9]): <0.75; FC (Influenza A virus [10]): 3.5; FC (Influenza A virus [11]): 2; Activity (Influenza B virus [12]): Active; AUC at 24 h [13]: 3100 ng·h/mL; Activity (Influenza B virus [14]): Active; Activity (H3N2 subtype [15]): 70%; FC (Influenza A virus [16]): 1; bioavailability [17]: 12.5%; MRT [18]: 2.3 h; Activity (Influenza B virus [19]): 65%; Activity (H3N2 subtype [20]): Active; FC (Influenza A virus [21]): <0.75; FC (Influenza A virus [22]): 0.5; CC50 at 48 h [23]: > 8 mM; Activity (H3N2 subtype [24]): Active; FC (Influenza A virus [25]): 0.5; LD50 [26]: 2200 mg/kg; FC (Influenza A virus [27]): 1; Activity (H3N2 subtype [28]): Active; FC (Influenza A virus [29]): 2.25; Activity (Influenza B virus [30]): Active; FC (Influenza A virus [31]): 0; Tmax [32]: 0.4 h; FC (Influenza A virus [33]): 0.25; Activity (Influenza B virus [34]): 65%

Question: For `CC(N)C12CC3CC(CC(C3)C1)C2` (configuration not stated) [RIMANTADINE], which AUC (Oryctolagus cuniculus [35]) is on record?
Answer: 1200 ng·h/mL

Question: What about the FC (Influenza A virus [36]) of the same molecule?
Answer: 2

Question: And the FC (Influenza A virus [37])?
Answer: 0.75

Question: And the FC (Influenza A virus [38])?
Answer: 1

Question: And the FC (Influenza A virus [39])?
Answer: 5

Question: And the Activity (H3N2 subtype [40])?
Answer: 80%

Question: And the FC (Influenza A virus [41])?
Answer: 3

Question: And the Activity (H3N2 subtype [15])?
Answer: 85%

Question: What about the Activity (Influenza B virus [42]) of the same molecule?
Answer: 15%

Question: What about the Vdss (Oryctolagus cuniculus [43]) of the same molecule?
Answer: 1.2 L/kg

Question: What about the Activity (Influenza B virus [34]) of the same molecule?
Answer: 20%

Question: With `CSc1nc2[nH]nc(N)c(=O)n2n1` as the molecule, how does the Cmax [2] read?
Answer: 140 ng/mL

Question: And the CL/F [3]?
Answer: 740 mL/min/kg

Question: And the Vdss (Oryctolagus cuniculus [4])?
Answer: 58.5 L/kg

Question: What about the half-life [8] of the same molecule?
Answer: 0.97 h

Question: What about the AUC at 24 h [13] of the same molecule?
Answer: 690 ng·h/mL

Question: What about the MRT [18] of the same molecule?
Answer: 4.14 h

Question: And the Tmax [32]?
Answer: 3 h
